Reference: ChEMBL document CHEMBL1125708, “Synthesis and antiviral activity of 5-heteroaryl-substituted 2'-deoxyuridines” (1991)
Values after ≈ are worked out from the molar mass of the structure shown.

Tests used:
Conditions in all cases: Homo sapiens
HEL [1] = assay: In vitro antiviral activity and cytotoxicity, and minimum inhibitory concentration required to reduce cell growth by 50% in HEL cell culture; format: functional
How it was run: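 Cytotoxicity was measured as inhibition of growth of human embryonic lung (HEL) cells seeded in 96-well microtiter plates. The value is the concentration reducing cell growth by 50%.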

E6SM [2] = assay: Minimum inhibitory concentration required to reduce virus induced cytopathicity in embryonic skin muscle (E6SM) cell culture of virus HSV-2 (Lyons) was measured.; format: functional
E6SM [3] = assay: (§1) Minimum inhibitory concentration required to reduce virus induced cytopathicity in embryonic skin muscle (E6SM) cell culture of virus VSV was measured; format: functional
E6SM [4] = assay: minimum inhibitory concentration required to cause a microscopically detectable change in normal cell morphology; format: functional
How it was run: (§2)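 Cytotoxicity was judged by microscopic inspection of uninfected cell monolayers in microtiter plates. The value is the minimum concentration causing a microscopically detectable change in normal cell morphology.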

HEL [5] = assay: Minimum inhibitory concentration required to reduce virus induced plaque formation in HEL cell culture of virus CMV (Davis) was measured; format: functional
How it was run: (§3)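 Plaque-reduction assay in human embryonic lung (HEL) cells in 96-well microtiter plates. VZV strains were Oka and YS, plus TK-deficient 07-1 and YS-R. CMV strains were AD169 and Davis. The value is the concentration reducing virus plaque formation by 50%.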

E6SM [6] = assay: Minimum inhibitory concentration required to reduce virus induced cytopathicity in embryonic skin muscle (E6SM) cell culture of virus TK- HSV-1 (B2006) was measured; format: functional
E6SM [7] = assay: Minimum inhibitory concentration required to reduce virus induced cytopathicity in embryonic skin muscle (E6SM) cell culture of virus HSV-1 (Mc Intyre) was measured; format: functional
HEL [8] = assay: Minimum concentration required to reduce virus induced plaque formation in HEL cell culture of virus TK- VZV (YS-R) was measured; format: functional; how it was run: as §3
E6SM [9] = assay: Minimum inhibitory concentration required to reduce virus induced cytopathicity in embryonic skin muscle (E6SM) cell culture of virus HSV-1 (KOS) was measured; format: functional
HEL [10] = assay: minimum inhibitory concentration required to reduce virus induced plaque formation in HEL cell culture of virus VZS (YS) was measured.; format: functional; how it was run: as §3
E6SM [11] = assay: Minimum inhibitory concentration required to reduce virus induced cytopathicity in embryonic skin muscle (E6SM) cell culture of virus TK- HSV-1 (VMW1837) was measured; format: functional
HEL [12] = assay: Minimum inhibitory concentration required to reduce virus induced plaque formation in HEL cell culture of virus VZS (OKA) was measured; format: functional; how it was run: as §3
E6SM [13] = assay: Minimum inhibitory concentration required to reduce virus induced cytopathicity in embryonic skin muscle (E6SM) cell culture of virus HSV-2 (G) was measured; format: functional
E6SM [14] = assay: Minimum inhibitory concentration required to reduce virus induced cytopathicity in embryonic skin muscle (E6SM) cell culture of virus VV was measured; format: functional
HEL [15] = assay: Minimum inhibitory concentration required to reduce virus induced plaque formation in HEL cell culture of virus TK- VZV (07-1) was measured; format: functional; how it was run: as §3
E6SM [16] = assay: Minimum inhibitory concentration required to reduce virus induced cytopathicity in embryonic skin muscle (E6SM) cell culture of virus HSV-1( F) was measured; format: functional
HEL [17] = assay: Minimum inhibitory concentration required to reduce virus induced plaque formation in HEL cell culture of virus CMV (AD169) was measured; format: functional; how it was run: as §3
E6SM [18] = assay: Minimum inhibitory concentration required to reduce virus induced cytopathicity in embryonic skin muscle (E6SM) cell culture of virus HSV-2 (196) was measured.; format: functional
E6SM [19] = assay: Minimum inhibitory concentration required to cause a microscopically detectable change in normal cell morphology; format: functional; how it was run: as §2
E6SM [20] = assay: Minimum inhibitory concentration required to reduce virus induced cytopathicity in embryonic skin muscle (E6SM) cell culture of virus HSV-2 (196) was measured; format: functional
HEL [21] = assay: Minimum inhibitory concentration required to reduce virus induced plaque formation in HEL cell culture of virus VZS (YS) was measured; format: functional; how it was run: as §3
E6SM [22] = assay: minimum inhibitory concentration required to reduce virus induced cytopathicity in embryonic skin muscle (E6SM) cell culture of virus HSV-2 (Lyons) was measured.; format: functional
HEL [23] = assay: as §1; format: functional
E6SM [24] = assay: Minimum inhibitory concentration required to reduce virus induced cytopathicity in embryonic skin muscle (E6SM) cell culture of virus VV was measured
HEL [25] = assay: Minimum inhibitory concentration required to reduce virus induced plaque formation in HEL cell culture of virus TK- VZV (YS-R) was measured; format: functional; how it was run: as §3

| Compound | MIC (HEL [1]) [µg/mL] | MIC (E6SM [2]) [µg/mL] | MIC (E6SM [3]) [µg/mL] | MIC (HEL [5]) [µg/mL] | MIC (E6SM [6]) [µg/mL] | MIC (E6SM [7]) [µg/mL] | MIC (HEL [8]) [µg/mL] | MIC (E6SM [9]) [µg/mL] | MIC (HEL [10]) [µg/mL] | MIC (E6SM [11]) [µg/mL] | MIC (HEL [12]) [µg/mL] | MIC (E6SM [13]) [µg/mL] | MIC (E6SM [14]) [µg/mL] | MIC (HEL [15]) [µg/mL] | MIC (E6SM [16]) [µg/mL] | MIC (HEL [17]) [µg/mL] | MIC (E6SM [18]) [µg/mL] | MIC (E6SM [19]) [µg/mL] | MIC (HEL [21]) [µg/mL] | further results |
| --- | --- | --- | --- | --- | --- | --- | --- | --- | --- | --- | --- | --- | --- | --- | --- | --- | --- | --- | --- | --- |
| O=c1[nH]c(=O)n([C@H]2C[C@H](O)[C@@H](CO)O2)cc1-c1cc(-c2ccccc2)no1 | > 200 | > 40 | > 40 | 25 (≈ 67.3 µM) | > 40 | > 40 | > 100 | > 40 | 73 (≈ 197 µM) | > 40 | 38 (≈ 102 µM) | > 40 | > 40 | 61 (≈ 164 µM) | > 40 | 25 (≈ 67.3 µM) | > 40 | – | – | MIC (E6SM [4]): > 40 µg/mL |
| O=c1[nH]c(=O)n([C@H]2C[C@H](O)[C@@H](CO)O2)cc1-c1cc(-c2ccc(Cl)cc2)no1 | > 200 | > 40 | > 40 | 7 (≈ 17.3 µM) | > 40 | > 40 | 77 (≈ 190 µM) | > 40 | > 40 | > 40 | 9 (≈ 22.2 µM) | > 40 | > 40 | 22 (≈ 54.2 µM) | > 40 | 7 (≈ 17.3 µM) | > 40 | > 40 | – | – |
| O=c1[nH]c(=O)n([C@H]2C[C@H](O)[C@@H](CO)O2)cc1-c1cc(Br)no1 | > 50 | – | > 400 | > 100 | > 400 | 2 (≈ 5.35 µM) | > 100 | 7 (≈ 18.7 µM) | – | > 400 | 0.09 (≈ 0.241 µM) | > 200 | > 400 | > 100 | 2 (≈ 5.35 µM) | > 100 | – | > 400 | 0.24 (≈ 0.641 µM) | MIC (E6SM [20]): > 400 µg/mL; MIC (E6SM [22]): > 400 µg/mL |
| O=c1[nH]c(=O)n([C@H]2C[C@H](O)[C@@H](CO)O2)cc1/C=C/Br [BRIVUDINE] | 200 (≈ 600 µM) | > 400 | – | 250 (≈ 750 µM) | 100 (≈ 300 µM) | 0.07 (≈ 0.21 µM) | – | 0.07 (≈ 0.21 µM) | – | > 400 | 0.003 (≈ 0.00901 µM) | 10 (≈ 30 µM) | – | 8 (≈ 24 µM) | 0.07 (≈ 0.21 µM) | 250 (≈ 750 µM) | > 400 | > 400 | 0.003 (≈ 0.00901 µM) | MIC (HEL [23]): > 400 µg/mL; MIC (E6SM [24]): 1 µg/mL (≈ 3 µM); MIC (HEL [25]): 0.4 µg/mL (≈ 1.2 µM) |
